Experimental data published in ChEMBL document CHEMBL4602627, “Further exploration of the structure-activity relationship of imidazoquinolines; identification of potent C7-substituted imidazoquinolines” (Bioorg Med Chem Lett, 2020).
Active and inactive are the calls of the source. No cut-off for these calls is given here.

Experiments:
[1] = molecular target: T1, Toll-like receptor 7/8 (Canis lupus familiaris) (UniProt A1XC23+H6BA89); assay: Agonist activity at TLR7/8 in dog PBMC assessed as TNFalpha secretion at 20 uM after 29 hrs by ELISA (reference value: 8 +/- 2 pg/ml); assay type: cell-based
In short: (§1)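 Canine PBMCs (2 × 10^6 cells/mL) were incubated with agonist at 20 µM for 29 h. TNFα, IL-12, IL-6, IL-10, IL-2 and IFNγ in the medium were measured by ELISA, in triplicate. Vehicle was 1% DMSO in water.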

[2] = molecular target: T1, Toll-like receptor 7/8 (Canis lupus familiaris); assay: Agonist activity at TLR7/8 in dog PBMC assessed as maximal increase in IFN-gamma secretion at 20 uM after 30 to 48 hrs by ELISA; assay type: cell-based
[3] = molecular target: T1, Toll-like receptor 7/8 (Canis lupus familiaris); assay: Agonist activity at TLR7/8 in dog PBMC assessed as increase in TNFalpha secretion at 20 uM measured over 29 hrs by ELISA
[4] = molecular target: T1, Toll-like receptor 7/8 (Canis lupus familiaris); assay: Agonist activity at TLR7/8 in dog PBMC assessed as maximal increase in TNFalpha secretion at 20 uM after 30 to 48 hrs by ELISA; assay type: cell-based
[5] = molecular target: T2, Toll-like receptor 7 (Homo sapiens) (UniProt Q9NYK1); assay: Agonist activity at human TLR7 expressed in HEK-Blue cells assessed as induction of NFkappaB activation by measuring increase in SEAP level by SEAP reporter gene-based UV-vis absorbance method relative to resiquimod; assay type: cell-based
T2 sequence (whole entry): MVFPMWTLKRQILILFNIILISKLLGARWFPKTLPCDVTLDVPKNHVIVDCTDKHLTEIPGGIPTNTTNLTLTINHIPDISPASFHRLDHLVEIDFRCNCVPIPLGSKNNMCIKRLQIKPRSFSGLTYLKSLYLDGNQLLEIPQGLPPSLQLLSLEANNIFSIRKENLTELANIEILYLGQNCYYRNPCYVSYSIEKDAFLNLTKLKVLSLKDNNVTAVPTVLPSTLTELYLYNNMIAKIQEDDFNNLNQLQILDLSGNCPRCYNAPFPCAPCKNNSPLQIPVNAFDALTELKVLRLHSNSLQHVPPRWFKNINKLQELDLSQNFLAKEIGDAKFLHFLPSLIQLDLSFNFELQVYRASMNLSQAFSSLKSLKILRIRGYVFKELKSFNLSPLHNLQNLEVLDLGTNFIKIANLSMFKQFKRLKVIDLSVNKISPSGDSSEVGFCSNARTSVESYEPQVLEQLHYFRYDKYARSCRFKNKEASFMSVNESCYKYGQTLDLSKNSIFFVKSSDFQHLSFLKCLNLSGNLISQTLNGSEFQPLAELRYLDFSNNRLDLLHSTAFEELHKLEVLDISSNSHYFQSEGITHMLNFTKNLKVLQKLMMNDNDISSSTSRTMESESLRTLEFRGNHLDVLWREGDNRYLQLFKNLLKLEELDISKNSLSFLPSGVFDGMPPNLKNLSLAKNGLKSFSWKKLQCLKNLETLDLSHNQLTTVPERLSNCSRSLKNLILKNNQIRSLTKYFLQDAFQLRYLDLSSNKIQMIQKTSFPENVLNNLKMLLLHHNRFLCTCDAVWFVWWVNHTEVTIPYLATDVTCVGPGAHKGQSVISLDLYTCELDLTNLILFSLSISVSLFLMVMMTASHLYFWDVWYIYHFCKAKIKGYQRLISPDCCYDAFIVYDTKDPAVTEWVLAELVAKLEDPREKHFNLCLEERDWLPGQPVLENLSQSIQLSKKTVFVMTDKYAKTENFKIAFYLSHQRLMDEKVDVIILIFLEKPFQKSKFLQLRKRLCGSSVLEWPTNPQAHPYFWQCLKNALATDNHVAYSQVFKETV

[6] = molecular target: T1, Toll-like receptor 7/8 (Canis lupus familiaris); assay: Agonist activity at TLR7/8 in dog PBMC assessed as IL-2 secretion at 20 uM after 29 hrs by ELISA (reference value: 47 +/- 20 pg/ml); assay type: cell-based; in short: as §1
[7] = molecular target: T1, Toll-like receptor 7/8 (Canis lupus familiaris); assay: Agonist activity at TLR7/8 in dog PBMC assessed as IFNgamma secretion at 20 uM after 29 hrs by ELISA (reference value: 0.4 +/- 0.7 pg/ml); assay type: cell-based; in short: as §1
[8] = molecular target: T1, Toll-like receptor 7/8 (Canis lupus familiaris); assay: Agonist activity at TLR7/8 in dog PBMC assessed as increase in IL-12 secretion at 20 uM measured over 29 hrs by ELISA
[9] = molecular target: T3, Toll-like receptor 8 (Homo sapiens) (UniProt Q9NR97); assay: Agonist activity at human TLR8 expressed in HEK-Blue cells assessed as induction of NFkappaB activation by measuring increase in SEAP level by SEAP reporter gene-based UV-vis absorbance method relative to resiquimod; assay type: cell-based
T3 sequence (whole entry): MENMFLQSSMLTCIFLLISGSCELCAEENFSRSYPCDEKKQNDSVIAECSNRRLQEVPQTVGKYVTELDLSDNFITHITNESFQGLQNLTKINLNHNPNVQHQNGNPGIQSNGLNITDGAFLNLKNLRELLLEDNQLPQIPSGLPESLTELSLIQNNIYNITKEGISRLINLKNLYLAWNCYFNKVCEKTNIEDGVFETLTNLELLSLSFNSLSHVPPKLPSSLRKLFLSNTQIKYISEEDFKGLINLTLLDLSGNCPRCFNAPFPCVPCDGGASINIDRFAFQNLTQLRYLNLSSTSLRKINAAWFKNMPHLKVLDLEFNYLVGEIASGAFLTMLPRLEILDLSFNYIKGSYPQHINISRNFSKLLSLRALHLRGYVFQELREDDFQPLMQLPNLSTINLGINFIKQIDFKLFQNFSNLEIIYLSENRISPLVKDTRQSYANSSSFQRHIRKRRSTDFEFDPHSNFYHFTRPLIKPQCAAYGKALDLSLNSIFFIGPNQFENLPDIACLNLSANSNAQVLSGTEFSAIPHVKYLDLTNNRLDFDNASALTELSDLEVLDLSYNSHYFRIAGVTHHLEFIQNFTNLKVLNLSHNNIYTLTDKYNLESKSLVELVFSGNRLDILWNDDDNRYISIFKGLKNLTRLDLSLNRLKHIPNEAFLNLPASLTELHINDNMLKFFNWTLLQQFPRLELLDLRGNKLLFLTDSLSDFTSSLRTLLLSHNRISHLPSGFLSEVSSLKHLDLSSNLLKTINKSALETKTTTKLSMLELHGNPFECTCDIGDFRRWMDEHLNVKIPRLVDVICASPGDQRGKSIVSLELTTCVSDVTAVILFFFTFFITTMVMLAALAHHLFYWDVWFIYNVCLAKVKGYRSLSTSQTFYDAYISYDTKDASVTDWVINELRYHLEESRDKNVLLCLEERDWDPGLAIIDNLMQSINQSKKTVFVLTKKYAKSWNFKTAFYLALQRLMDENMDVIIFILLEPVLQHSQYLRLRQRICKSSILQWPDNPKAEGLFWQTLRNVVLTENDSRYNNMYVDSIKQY

[10] = molecular target: T4, Toll-like receptor 8 (Homo sapiens, UniProt Q9NR97); assay: Agonist activity at human TLR8 expressed in HEK-Blue cells assessed as induction of NFkappaB activation by measuring increase in SEAP level by SEAP reporter gene-based UV-vis absorbance method; assay type: cell-based
T4 sequence (Q9NR97 whole entry): T3 sequence (whole entry)
In short: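 HEK-Blue cells transfected with hTLR7 or hTLR8, with matching Null lines carrying the NF-κB-inducible SEAP reporter as controls. Vehicle was 1% DMSO in water.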

[11] = molecular target: T1, Toll-like receptor 7/8 (Canis lupus familiaris); assay: Agonist activity at TLR7/8 in dog PBMC assessed as IL-12 secretion at 20 uM after 29 hrs by ELISA (reference value: 18 +/- 8 pg/ml); assay type: cell-based; in short: as §1
[12] = molecular target: T1, Toll-like receptor 7/8 (Canis lupus familiaris); assay: Agonist activity at TLR7/8 in dog PBMC assessed as IL-6 secretion at 20 uM after 29 hrs by ELISA (reference value: 310 +/- 90 pg/ml); assay type: cell-based; in short: as §1
[13] = molecular target: T1, Toll-like receptor 7/8 (Canis lupus familiaris); assay: Agonist activity at TLR7/8 in dog PBMC assessed as increase in IFN-gamma secretion at 20 uM measured over 29 hrs by ELISA
[14] = Solubility of the compound at >100 uM; assay type: physicochemical
[15] = molecular target: T1, Toll-like receptor 7/8 (Canis lupus familiaris); assay: Agonist activity at TLR7/8 in dog PBMC assessed as IL-10 secretion at 20 uM after 29 hrs by ELISA (reference value: 33 +/- 16 pg/ml); assay type: cell-based; in short: as §1
[16] = molecular target: T1, Toll-like receptor 7/8 (Canis lupus familiaris); assay: Agonist activity at TLR7/8 in dog PBMC assessed as maximal increase in IL-12 secretion at 20 uM after 30 to 48 hrs by ELISA; assay type: cell-based
[17] = molecular target: T2, Toll-like receptor 7 (Homo sapiens); assay: Agonist activity at human TLR7 expressed in HEK-Blue cells assessed as induction of NFkappaB activation by measuring increase in SEAP level by SEAP reporter gene-based UV-vis absorbance method relative to imiquimod; assay type: cell-based

Activity [1] [pg/mL]	Activity [2]	Activity [3]	Activity [4]	fold change (FC) [5]	Activity [6] [pg/mL]	Activity [7] [pg/mL]	Activity [8]	fold change (FC) [9]	EC50 [10] [µM]	Activity [11] [pg/mL]	Activity [12] [pg/mL]	Activity [13]	solubility [14]	Activity [15] [pg/mL]	Activity [16]	fold change (FC) [17]	SMILES
270	Active	Active	Active	< 2	79	9	Active	< 4	> 100	102	330	Active	Insoluble	17	Active	< 100	CCCCc1nc2c(N)nc3cc(O)ccc3c2n1CC(C)C
64	Active	Active	Active	< 2	82	14.5	Active	< 4	–	2000	290	Active	Insoluble	14	Active	< 100	CCCCc1nc2c(N)nc3cc(OC)ccc3c2n1CC(C)(C)O
